{"source": "the EternaBench riboswitch data", "system": "MS2 coat protein", "test": "apparent Kd, MS2 coat protein; higher = weaker binding; RNA-MaP array", "how_it_was_run": "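Designed RNAs were transcribed on an Illumina sequencing chip from sequenced DNA templates. They were incubated at room temperature with fluorescently labeled MS2 coat protein at 1.5 nM to 3 μM, for 0.8–1.5 h at the lowest to 10–20 min at the highest concentrations, in Tris-HCl pH 7.5 buffer with KCl, MgCl2, BSA, DTT, tRNA and Tween20, with or without input ligand. Apparent Kd is the median of per-cluster binding-curve fits. Designs measured on fewer than 10 clusters were excluded.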", "key": {"[1]": {"conditions": "designed as: ON switch for flavin mononucleotide, no ligand"}, "[2]": {"conditions": "ligand present: flavin mononucleotide, designed as: ON switch for flavin mononucleotide"}, "[3]": {"conditions": "designed as: OFF switch for flavin mononucleotide, no ligand"}, "[4]": {"conditions": "ligand present: flavin mononucleotide, designed as: OFF switch for flavin mononucleotide"}}}
{"sequence": "CUCUAAUAAUAUUUCAACAUGAGGAUCACCCAUGUAAUCAGCAAGGAUAUGGUCUUGAUAAGAACCCAGAAGGUGCAUAUAGAU", "values": [{"measurement": "apparent Kd", "setting": "[1]", "result": 22.7, "unit": "nM"}, {"measurement": "apparent Kd", "setting": "[2]", "result": 14.9, "unit": "nM"}]}
{"sequence": "GAUUUGUGAGGAUAUCAUUAGAAACAAGUAUGAGGCGAAAGUGAGAAGGCACAUGAGGAUCACCCAUGUUGGAA", "values": [{"measurement": "apparent Kd", "setting": "[3]", "result": 15, "unit": "nM"}, {"measurement": "apparent Kd", "setting": "[4]", "result": 15.7, "unit": "nM"}]}
{"sequence": "CAUUGAGCAGCUGAUACCAGUGCCUGAACUUACAUGAGGAUCACCCAUGUAUGCCCAAAACACCCUUGGCAGCAGAGGAAGAUCG", "values": [{"measurement": "apparent Kd", "setting": "designed as: ON switch for theophylline, no ligand", "result": 14.5, "unit": "nM"}, {"measurement": "apparent Kd", "setting": "ligand present: theophylline, designed as: ON switch for theophylline", "result": 13.9, "unit": "nM"}]}
{"sequence": "GAUUACGGUCUAGGAUAUUGAUUGGCACAUGAGGAUCACCCAUGUCUGUGAGAUCAGCAUACAAGCAAGAAGGAGAUGCGGUCU", "values": [{"measurement": "apparent Kd", "setting": "[3]", "result": 10.6, "unit": "nM"}, {"measurement": "apparent Kd", "setting": "[4]", "result": 10.9, "unit": "nM"}]}
{"sequence": "GACACCCAAGGAUAUCAAUGAAUCAACAUGAGGAUCACCCAUGUCGUCACCAGAUUAAACUGAGAAGGAGGAGAAA", "values": [{"measurement": "apparent Kd", "setting": "[3]", "result": 11.4, "unit": "nM"}, {"measurement": "apparent Kd", "setting": "[4]", "result": 9.75, "unit": "nM"}]}
{"sequence": "GGUGCACAUGAGGAUCACCCAUGUGAGGAUAUGUGAAACGAGCUGAAUGCCAACCAAAACAGAAGGCACAAUGG", "values": [{"measurement": "apparent Kd", "setting": "[3]", "result": 18.3, "unit": "nM"}, {"measurement": "apparent Kd", "setting": "[4]", "result": 19, "unit": "nM"}]}
{"sequence": "CUUCAACAUGAGGAUCACCCAUGUAAGGAUAUCUGCCUCACAGCACCAAAGUGCGGGAAGAGAAGGUACGUAGU", "values": [{"measurement": "apparent Kd", "setting": "[3]", "result": 15.4, "unit": "nM"}, {"measurement": "apparent Kd", "setting": "[4]", "result": 14.5, "unit": "nM"}]}
{"sequence": "UUCAUUUAGGAGGAUAUUUAGGCAUGAGGGCUAAAAGAAGGCCUAACAUGAGGAUCACCCAUGUUUGGACUAGA", "values": [{"measurement": "apparent Kd", "setting": "[3]", "result": 5.51, "unit": "nM"}, {"measurement": "apparent Kd", "setting": "[4]", "result": 7.4, "unit": "nM"}]}
{"sequence": "CCCAACAUGAGGAUCACCCAUGUUCCGGGUCGAGGACCGGUACGGCCGCCACUCGGUAUGAUGGGUGUGCAGCGUAUCUGCACCA", "values": [{"measurement": "apparent Kd", "setting": "designed as: ON switch for tryptophan, no ligand", "result": 38.5, "unit": "nM"}, {"measurement": "apparent Kd", "setting": "ligand present: tryptophan, designed as: ON switch for tryptophan", "result": 17.2, "unit": "nM"}]}
{"sequence": "UUGGUUGGGAAAACGAUUUGCACAUGAGGAUCACCCAUGUCGAAGGAUAUGUGGCGCUGUUUGCGACAGAAGGUCGACCUCGCC", "values": [{"measurement": "apparent Kd", "setting": "[1]", "result": 15.5, "unit": "nM"}, {"measurement": "apparent Kd", "setting": "[2]", "result": 14.9, "unit": "nM"}]}
{"sequence": "CGACCGCACGAGAAGGCUAGACAGCGGCGAUCUAGAGGAUAUCGACAUUCAACAUGAGGAUCACCCAUGUGAUUCCAACAAGCU", "values": [{"measurement": "apparent Kd", "setting": "[3]", "result": 57.8, "unit": "nM"}, {"measurement": "apparent Kd", "setting": "[4]", "result": 69.6, "unit": "nM"}]}
{"sequence": "AGUGCAAAUGUAGGAUAUGGACAUGAGGAUCACCCAUGUCAUUAAUAUUAUCGGUCCAAUUUUCUCCAGAAGGACAAAGGCUUG", "values": [{"measurement": "apparent Kd", "setting": "[3]", "result": 11.6, "unit": "nM"}, {"measurement": "apparent Kd", "setting": "[4]", "result": 10.1, "unit": "nM"}]}
{"sequence": "CGGUGAUUCGUAGGAUAUGUAUGAAGCUAGAGAACAGAAGGACGUCGCUACAAAAUUCAAAAUUACAUGAGGAUCACCCAUGUA", "values": [{"measurement": "apparent Kd", "setting": "[1]", "result": 25.2, "unit": "nM"}, {"measurement": "apparent Kd", "setting": "[2]", "result": 16.4, "unit": "nM"}]}
{"sequence": "AAUUAUACAUGAGGAUCACCCAUGUCAAAUAUUGAUAGCUGGCAGGAUAUGAUAGAGACGGAAACUCAGAAGGGCCCGAUGAAC", "values": [{"measurement": "apparent Kd", "setting": "[1]", "result": 15, "unit": "nM"}, {"measurement": "apparent Kd", "setting": "[2]", "result": 12.6, "unit": "nM"}]}
{"sequence": "ACGAGCACCUCAGGAUAUGGAAAGGACUCUUCAUUGGCUACUCGAACAUGAGGAUCACCCAUGUUCCAGAAGGGAGGAGAAGCC", "values": [{"measurement": "apparent Kd", "setting": "[3]", "result": 7.07, "unit": "nM"}, {"measurement": "apparent Kd", "setting": "[4]", "result": 11.6, "unit": "nM"}]}
{"sequence": "GAAGCGUGAGCAGGAUAUUUAGACAUGAGGAUCACCCAUGUGUGCUAACUAGAAUGCAGGUUUUUAAAGAAGGGCUCCUAGAUU", "values": [{"measurement": "apparent Kd", "setting": "[1]", "result": 11.4, "unit": "nM"}, {"measurement": "apparent Kd", "setting": "[2]", "result": 7.11, "unit": "nM"}]}
{"sequence": "CAUCGUCGGUCGGCCGCCACUACUGGACAUGAGGAUCACCCAUGUGGCCCGCUGUAUUAACCGCGUAGGACCGGGACGGGAGGUA", "values": [{"measurement": "apparent Kd", "setting": "designed as: OFF switch for tryptophan, no ligand", "result": 30, "unit": "nM"}, {"measurement": "apparent Kd", "setting": "ligand present: tryptophan, designed as: OFF switch for tryptophan", "result": 32.9, "unit": "nM"}]}
{"sequence": "CCAUGAAGAUAGGAUAUAGGUCGAGUUCCCGAACAAGAAGGAUCGACAUGAGGAUCACCCAUGUGCAUCCAUGA", "values": [{"measurement": "apparent Kd", "setting": "[3]", "result": 27.1, "unit": "nM"}, {"measurement": "apparent Kd", "setting": "[4]", "result": 21.1, "unit": "nM"}]}
{"sequence": "GUAAGCAAGCAAGGAUAUGAUAUAAAUUCGAUAUCAGAAGGUGCCUUUCCUAGUCGAAUACAUGAGGAUCACCCAUGUCAGCAA", "values": [{"measurement": "apparent Kd", "setting": "[1]", "result": 25.6, "unit": "nM"}, {"measurement": "apparent Kd", "setting": "[2]", "result": 18, "unit": "nM"}]}
{"sequence": "UUGUUCAGCCUAGGAUAUGGGCAAACAUGAGGAUCACCCAUGUUGAGGCUACCACAAAGCCUGCACCAGAAGGAGGCCUAUACG", "values": [{"measurement": "apparent Kd", "setting": "[1]", "result": 9.27, "unit": "nM"}, {"measurement": "apparent Kd", "setting": "[2]", "result": 5.71, "unit": "nM"}]}
{"sequence": "GAGCACUUAGGAUAUUGGUUGACACACAUGAGGAUCACCCAUGUGAUUCCUGCCUUUAACCAAGAAGGAAGAGUAU", "values": [{"measurement": "apparent Kd", "setting": "[3]", "result": 14.7, "unit": "nM"}, {"measurement": "apparent Kd", "setting": "[4]", "result": 13.5, "unit": "nM"}]}
{"sequence": "UUCGUCGGACACACACAUGAGGAUCACCCAUGUAUCUCAAUCAGAAGGGUAUCACCGGAUAGGGUACAGGAUAUGACUACUAUA", "values": [{"measurement": "apparent Kd", "setting": "[1]", "result": 43, "unit": "nM"}, {"measurement": "apparent Kd", "setting": "[2]", "result": 22.3, "unit": "nM"}]}
{"sequence": "CUUUACAUAUGUAUGUGGGUUACAUGAGGAUCACCCAUGUGAAGAAGGCUCACCUCAAGCGCAAGAGAGGAUAUUCACGGGUCC", "values": [{"measurement": "apparent Kd", "setting": "[3]", "result": 60.8, "unit": "nM"}, {"measurement": "apparent Kd", "setting": "[4]", "result": 104, "unit": "nM"}]}
